These results are taken from ChEMBL document CHEMBL2169884, “Novel inhibitors of heat shock protein Hsp70-mediated luciferase refolding that bind to DnaJ” (Bioorg Med Chem, 2012).

Broadly, the IC50 is the point on the concentration scale where inhibition reaches its midpoint. The low end stands for higher potency, the high end for lower potency.

The nature of experiment [1]: Inhibition of human HSP70/DnaJ-mediated luciferase refolding after 10 mins by liquid scintillation counting. The method, boiled down: (§1)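 Luciferase (0.5 mg/mL) denatured in 6 M guanidine HCl in buffer A (25 mM Hepes pH 7.4, 50 mM potassium acetate, 5 mM DTT), 60 min at RT, then diluted 1:20. Refolding mixture: 0.5 µM Hsp70, 60 nM DnaJ, 125 ng denatured luciferase with compound in buffer containing 0.1 mM ATP, creatine phosphate and creatine phosphokinase. Incubated 1 h; DnaJ, luciferase or ATP varied in mechanism runs. Aliquots read by luciferin luminescence after 10 min. IC50 is the geometric mean of ≥3 determinations.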

The species entered for experiment [2] is Homo sapiens. Nature of the experiment: Inhibition of human HSP70/DnaJ-mediated luciferase refolding after 10 mins by liquid scintillation counting in presence of up to 10 mM of ATP. The method, boiled down: as §1
Experiment [3] is filed under the species Homo sapiens. Put plainly: Inhibition of human Hsp70-mediated ATPase activity at 10 uM.
The species entered for experiment [4] is Homo sapiens. Put plainly: Inhibition of DnaJ-mediated stimulation of human Hsp70 ATPase activity at 10 uM. Conditions: 0.1 to 3.2 uM, in the assay text read “at 0.1 to 3.2 uM” for “at 10 uM”. The method, boiled down: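 Hsp70 (300 nM) incubated with 3.2 µM ATP and DnaJ (0.1–320 nM) at 37 °C for 5–40 min in pH 7.4 HEPES buffer with KCl, EGTA and MgCl2. Reactions stopped with EDTA stop buffer containing ADP tracer and antibody. ADP detected by Transcreener fluorescence (ex 580, em 620 nm).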

Experiment [5] can be described thus: Binding affinity to DnaJ assessed as rightward shift in melting temperature at 10 to 30 uM by thermal denaturation assay.
The species entered for experiment [6] is Homo sapiens. Put plainly: Binding affinity to human Hsp70 assessed as rightward shift in melting temperature by thermal denaturation assay.
Experiment [7] is filed under the species Homo sapiens. Put plainly: Inhibition of human HSP70/DnaJ-mediated luciferase refolding after 10 mins by liquid scintillation counting in presence of 0.1 to 10 µg/mL of denatured luciferase. The method, boiled down:
as §1

The nature of experiment [8]: Binding affinity to DnaJ assessed as rightward shift in melting temperature by thermal denaturation assay.
For experiment [9], the species on record is Homo sapiens. Nature of the experiment: Binding affinity to human Hsp70 assessed as rightward shift in melting temperature at 3.2 to 32 uM by thermal denaturation assay.
Experiment [10] in a line: Binding affinity to DnaJ assessed as rightward shift in melting temperature at 3.2 to 32 uM by thermal denaturation assay.
The subject of experiment [11] is HeLa. Put plainly: Induction of Hsp70 in human HeLa cells at 10 uM after overnight incubation by solid state immuno assay relative to 17-AAG. It counts as functional. The method, boiled down: (§2)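 HeLa or A172 cells treated overnight with compound; Hsp70 levels measured by solid-state immunoassay, with stimulation expressed relative to 1 µM 17-AAG as positive control.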

The nature of experiment [12]: Inhibition of luciferase refolding in rabbit reticulocyte lysate preincubated for 30 mins measured after 1 hr by liquid scintillation counting.
The subject of experiment [13] is A 172. Put plainly: Induction of Hsp70 in human A172 cells at 10 uM after overnight incubation by solid state immuno assay relative to 17-AAG. The format is functional. The essentials:
as §2

Experiment [14] in a line: Effect on luciferase activity up to 300 uM.

Active and inactive are the calls of the source. The rule behind the calls is not given here. Some results are limits rather than exact numbers.

In experiment [1], `CCOC(=O)c1cccc(NC(=O)COc2ccc(Cl)cc2)c1` registered an IC50 of more than 32 µM.

As for `CCCCOC(=O)c1cccc(NC(=O)COc2ccc(Cl)cc2Cl)c1`, the IC50 in experiment [1] came to 0.13 µM. Moreover, the inhibition entry in experiment [2] and in experiment [4] was “Active” in each case. Further, the inhibition entry in [3] and in experiment [7] was “inactive” each time. Further, in experiment [5], the Tm(app) was 2 °C. In [6], the result was inactive. Also, the Activity result in experiment [8] is “Dose-dependent effect”.

The compound `COC(=O)c1cccc(NC(=O)COc2ccc(Cl)cc2Cl)c1` displayed an IC50 in experiment [1] of more than 32 µM. Also, the result in [9] and in experiment [10] was inactive.

In turn, `CCCOC(=O)c1cccc(NC(=O)COc2ccccc2Cl)c1` displayed an IC50 in [1] of 0.6 µM.

`Clc1ccccc1C1Oc2ccccc2-c2cc(-c3ccco3)nn21` (centres undefined): the figures for the IC50 in experiment [1] and in [12] were more than 100 µM and 8.8 µM, respectively. In addition, the Activity in [11] and in [13] was less than 10% throughout. In experiment [14], the outcome was inactive.

On to `c1ccc(Nc2nc(-c3cccs3)cs2)cc1`, for which the concentration for half-maximal inhibition (IC50) in [1] was found to be 22 µM; in experiment [12], 1.1 µM. Also, the Activity in experiment [11] and in experiment [13] was less than 10% throughout. The result in experiment [14] was inactive.

With `CCOC(=O)c1cccc(NC(=O)COc2ccccc2Cl)c1`, the IC50 in [1] was 0.62 µM; in experiment [12], 0.81 µM. In addition, the Activity in [11] and in experiment [13] was less than 10% in each case. In experiment [14], the result was inactive.

Take `CCCCCOC(=O)C1=C(C)NC2(O)c3ccccc3C(=O)C12O` (centres undefined): the IC50 in [1] was more than 30 µM; in experiment [12], 4.3 µM. Besides, the Activity in experiment [11] and in [13] was less than 10% each time. Moreover, the result in experiment [14] was inactive.

The compound `COC(=O)c1cccc(NC(=O)COc2cc(Cl)ccc2Cl)c1` showed an IC50 in [1] of 0.95 µM.

Regarding `Clc1ccc(Nc2nc(-c3cccs3)cs2)cc1`, the figures for the IC50 in experiment [1] and in [12] were more than 100 µM and 4 µM, respectively. Moreover, the Activity in experiment [11] and in experiment [13] was less than 10% throughout. In experiment [14], the outcome was inactive.
